# Only some compounds are listed: those with a hit (about 2.9% of all), similar ones and a draw of the others.
# S1P1 ag pot: S1P1 (human) agonism or agonism potentiation; S1P1 CRE-bla cells, forskolin, beta-lactamase FRET, potentiator mode; S1P1 agonist co-added at EC20, 2 nM; 100% = saturating reference agonist, 0% = basal; P21453; activation, % at 9.5 µM; AID 449; actives 0.57% (n = 56,000);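 active = activation above a cutoff set at the mean activation of all tested compounds plus 3 SD, cut at about 54% in these data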;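 also: forskolin at 4 µM as EC80 and the EC20 agonist is SEW2871; 100% = SEW2871 at its EC100 plus forskolin at EC80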
# 5-HT1A blocker: 5-HT1a (human) receptor antagonism. CHO 5-HT1a Ga15 NFAT-bla reporter, antagonist mode. inhibition, % at 10 µM. actives 0.68% (n = 62,000). AID 612. P08908;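 active = inhibition above the mean of all tested compounds plus 3 SD, cut at about 43% in these data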;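 also: receptor stimulated by 5-CT agonist at 100 nM near EC80; beta-lactamase reporter measured by ratiometric fluorescence of a cleavable substrate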
# 5HT1a ag: activates the human 5-HT1a serotonin receptor; CHO 5-HT1a Ga15 NFAT-bla reporter, FRET ratio; 0% basal, 100% maximal reference agonist; activation, % at 10 µM; actives 0.56% (n = 65,000);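 active = activation above the screen-wide mean activation plus 3 SD, cut at about 19% in these data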;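 also: 0% = DMSO wells and 100% = 5-CT at EC100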
# HTR1E agonist: activates the human 5-HT1E serotonin receptor | AID 574 | CHO 5-HT1E Ga15 NFAT-bla reporter, FRET; 0% DMSO wells, 100% control agonist wells | activation, % at 6 µM | actives 0.69% (n = 65,000);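 active = activation above a set limit, the screen-wide mean activation plus 3 SD, cut at about 8.5% in these data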;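 also: 100% = positive control agonist at 1 µM giving full maximal response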
# Target sequence (P28566 whole entry, looked up): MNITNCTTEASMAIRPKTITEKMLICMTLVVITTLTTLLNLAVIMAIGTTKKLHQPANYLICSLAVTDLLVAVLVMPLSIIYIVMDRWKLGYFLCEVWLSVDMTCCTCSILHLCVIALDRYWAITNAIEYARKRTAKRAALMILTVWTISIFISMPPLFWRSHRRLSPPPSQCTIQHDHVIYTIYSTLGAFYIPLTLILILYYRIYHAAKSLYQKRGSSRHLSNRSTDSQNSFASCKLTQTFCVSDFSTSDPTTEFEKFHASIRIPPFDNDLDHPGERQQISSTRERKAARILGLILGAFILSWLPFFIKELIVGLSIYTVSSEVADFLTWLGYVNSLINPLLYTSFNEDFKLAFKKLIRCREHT
# S1P3 agonist: agonists of human S1P3 receptor; Q99500; S1P3 NFAT-BLA reporter cells, agonism, FRET ratio; relative to 1 µM S1P, basal subtracted; activation, % at 4.5 µM; actives 0.1% (n = 60,000); AID 373;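 active = activation above the screen-wide mean plus 3 SD, cut at about 4.5% in these data, passing the limit was not always enough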
#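 Benchmarks: high control 1 µM S1P / System: stable CHO line with human S1P3, Gα16, NFAT-BLA reporter / Dosing: single compound concentration, 4.5 µM final / Timing: 4 h compound at 37 °C, 2 h substrate at RT / Measured by: FRET β-lactamase substrate fluorescence, excitation 405 nm, 460/535 nm emission ratio, background-subtracted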
# 5HT1E antag: 5-HT1E (human) receptor antagonism; P28566; CHO 5-HT1E Ga15 NFAT-bla reporter, FRET, antagonist; inhibition, % at 6 µM; actives 0.99% (n = 65,000);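 active = inhibition above a set limit, the mean inhibition across every tested compound plus 3 SD, cut at about 29% in these data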;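 also: signal is the 460 over 535 nm emission ratio of beta-lactamase substrate; 0% = agonist plus DMSO wells and 100% = wells without agonist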
# * hit, by the source's call; nt = no result given.
SMILES,S1P1 ag pot,5-HT1A blocker,5HT1a ag,HTR1E agonist,S1P3 agonist,5HT1E antag
CCOC(=O)C1CCN(C(=O)Cc2c(C(=O)O)n(C)c3ccccc23)CC1,3.1,1.9,0.1,116.9*,-0.5,10.0
Cc1oc2c(c1C(=O)NC(Cc1c[nH]c3ccccc13)C(=O)O)CCCC2 (stereo not given),-27.8,-2.3,-2.0,0.2,-0.5,-1.4
Cn1c(=O)c(NCCO)c2c3c(cccc31)C(=O)c1ccccc1-2,nt,6.2,0.1,1.3,nt,14.5
CC(C)C1N(c2ccccc2)C(N)=C(C#N)C1(C#N)C#N (stereo not given),0.9,-6.3,2.4,0.3,0.1,33.3*
Cc1ccc(Nc2nc(N)nc(CN3CCN(C(=O)c4ccco4)CC3)n2)cc1Cl,-12.6,-5.5,-4.2,-0.4,-1.1,2.1
N=c1n(CCN2CCCCC2)c2ccccc2n1CC(O)COc1ccccc1 (stereo not given),-15.4,48.8*,-0.9,0.5,-0.1,-9.0
O=C(CCc1nc(-c2ccccc2F)no1)NCCc1ccccc1Cl,-5.4,4.0,-1.8,14.7*,-0.8,-17.7
COc1ccccc1N1CCN(CC(=O)Nc2cc(C)nn2-c2nc(C)cc(C)n2)CC1,nt,-3.4,3.2,0.6,nt,-2.9
N#Cc1nc(COc2ccc(F)cc2)oc1N1CCC(Cc2ccccc2)CC1,10.4,56.0*,-4.0,-1.3,-1.0,1.5
CSc1oc(-c2ccccc2)nc1S(=O)(=O)c1ccc(C)cc1,-27.2,19.7,-1.0,-1.7,-1.8,6.4
Cc1nc(SCC(=O)NCc2ccco2)c2c(C)c(C)sc2n1,-6.6,-5.5,-0.6,0.3,0.6,5.7
CCc1cc2c(=O)c(-c3nc4ccccc4n3C)c(COCC(=O)O)oc2cc1O,-23.5,-7.9,-4.7,-0.8,-1.6,-3.4
O=c1c2ccccc2nc(SCc2cn3ccsc3n2)n1-c1ccccc1F,18.1,11.7,9.5,0.0,-1.2,43.0*
CC(C)(C)OC(=O)N[C@@H](Cc1ccccc1)c1nnc(S(=O)(=O)Cc2cccc(F)c2)o1,69.8*,67.3*,-2.5,1.1,-0.9,45.9*
CC1=CC(C)(C)Nc2ccc(OC(=O)CN3C(=O)CCC3=O)cc21,41.6,21.3,14.1,3.0,0.6,18.7
COc1cccc(-c2nn(C)c3sc(C(=O)NCc4ccccn4)cc23)c1,-14.2,19.7,-1.2,-1.0,-1.1,42.0*
O=C1c2[nH]nc(-c3ccccc3O)c2C(c2ccccc2F)N1Cc1ccco1 (stereo not given),11.9,43.0*,4.5,0.1,-1.1,-1.9
Cc1c(Cc2ccccc2)c(=O)oc2c(CN(C)C)c(O)c(Cl)cc12,-64.1,-44.0,20.1*,8.2,1.9,-9.4
CCSc1ccc2nnc(-c3ccc(F)cc3)n2n1,11.8,-9.9,-0.8,-0.4,-0.3,28.1
O=C(COC(=O)Cc1ccsc1)NC1CCCCCC1,-13.3,0.1,-1.5,-1.2,0.3,-1.0
CCCNC(=O)c1ccc2c(c1)ncn2-c1ccccc1OC,-29.2,17.1,-2.8,0.8,-0.1,1.4
CC(C)C(c1nnnn1Cc1ccccc1)N(Cc1ccco1)Cc1cccs1 (stereo not given),57.2,26.4,-1.7,-0.8,-2.0,11.5
CCN(CC)CCOc1cccc(C(C)C)c1,-12.8,5.8,-1.0,13.3*,-0.2,3.5
CNc1nc(C)c(C#N)c(-c2ccccc2)c1C(C)=O,-14.2,1.8,0.2,18.3*,1.3,27.5
COc1ccc(-n2c(NC(=O)c3ccco3)c(C#N)c3nc4ccccc4nc32)cc1,-31.0,6.9,22.1*,6.4,3.5,11.4
SMILES,S1P1 ag pot,5-HT1A blocker,5HT1a ag,HTR1E agonist,S1P3 agonist,5HT1E antag
COc1ccc(C(=O)O)cc1Nc1cc(C)nc2ncnn12,-7.5,-6.6,-3.6,0.0,-0.9,-7.7
Cc1[nH]nc2c1C(C(C)C)C(C#N)=C(N)O2 (stereo not given),-1.5,11.9,-5.8,0.3,-0.1,0.4
COc1cccc(-c2cc(C(=O)N3CCN(C(c4ccccc4)c4ccccc4)CC3)no2)c1,7.7,51.8*,-1.0,3.0,-2.4,-13.6
COc1ccc(N2C(=O)CC(NCc3cccc(F)c3)C2=O)cc1 (stereo not given),nt,-28.3,0.2,-0.3,-0.8,-8.0
CS(=O)c1nc(-c2ccc(Br)cc2)cc(-c2ccccc2)c1C#N (stereo not given),-29.7,80.7*,-5.8,1.7,-0.8,42.8*
O=C(CC1SC(N2CCCCC2)=NC1=O)Nc1cccc(C(=O)O)c1 (stereo not given),-8.4,-1.4,-1.1,0.3,-0.1,-3.1
Cc1ccc(C(c2nnnn2CC2CCCO2)N2CCN(c3cccc(C)c3C)CC2)cc1 (stereo not given),2.5,23.1,-3.2,-0.1,0.0,-1.4
N#Cc1nc(-c2ccccc2Cl)oc1N1CCCCC1,-14.7,nt,-0.9,-0.3,-3.9,33.4*
O=c1n(CCCN2CCN(c3cccc(Cl)c3)CC2)nc2ccccn12,14.5,nt,4.7,9.5*,-2.2,3.1
Cn1c(=O)oc2cc(S(=O)(=O)NCCN3CCCCCC3)ccc21,-18.8,4.1,-2.2,-0.2,-0.3,-1.8
CCCn1c2ccccc2c2nnc(SCC(=O)Nc3ncccn3)nc21,-31.1,-5.8,8.9,0.1,1.4,31.3*
Cc1noc(C)c1COc1ccc(C(=O)OC(C)C(=O)Nc2ccc(N3CCOCC3)cc2)cc1 (stereo not given),1.8,1.2,-1.6,120.3*,0.9,-5.8
Cc1c(=O)n(OCc2ccccc2F)c2ccccc2[n+]1[O-],-15.3,-4.2,24.6*,-1.1,0.4,-9.0
COC(=O)C1=C(N)Oc2cc(C)oc(=O)c2C1c1ccncc1 (stereo not given),3.4,nt,-2.2,0.5,4.8,-4.6
CCN(CC)c1ccc2cc(C(=O)Nc3ccccn3)c(=O)oc2c1,-1.0,nt,57.3*,5.8,-0.8,-31.8
Clc1ccc2nc(N3CCNCC3)nc(-c3ccccc3)c2c1,-49.5,nt,54.7*,14.5*,18.4*,-4.0
Cc1ccc(OCCNS(=O)(=O)c2cccs2)cc1,-13.3,3.4,-3.0,-0.5,-0.1,5.8
COC(=O)C1=C(Cn2cnc3ccccc32)NC(=O)NC1c1cc(C)ccc1C (stereo not given),nt,-5.4,22.1*,-1.3,-1.2,1.7
Nc1nonc1-c1nc2ccccc2n1Cc1ccccc1,nt,56.1*,-1.5,-0.2,-1.3,14.4
Brc1ccccc1-c1nnc(CSc2nncn2-c2ccccc2)o1,8.8,-13.9,171.1*,-0.3,0.2,-5.0
CCCn1nc(NC(=O)c2cccs2)c2cc3cc(OC)ccc3nc21,-3.9,-15.6,6.3,1.9,1.1,18.1
COc1ccccc1NC(=O)NCCCN1CCN(c2cccc(Cl)c2)CC1,1.9,38.0,2.1,3.1,-0.4,-22.3

# Screens as filed in PubChem.
